Experimental data: ChEMBL document CHEMBL1132477, “Design and synthesis of novel alpha(1)(a) adrenoceptor-selective antagonists. 2. Approaches to eliminate opioid agonist metabolites via modification of linker and 4-methoxycarbonyl-4-phenylpiperidine moiety” (J Med Chem, 1999)

How the values were obtained:
[1] = Bioavailability in dog; format: ADME, organism-based, Canis lupus familiaris; settings: in vivo
[2] = Bioavailability in rat; format: ADME, organism-based; settings: in vivo
[3] = Plasma half life in dog; format: ADME, organism-based, Canis lupus familiaris
[4] = Plasma half life in rat; format: ADME, organism-based
Rattus norvegicus [5] = organism: Rattus norvegicus; test: Duration of action in rat; format: ADME, organism-based; settings: in vivo
Canis familiaris [6] = organism: Canis familiaris; test: Potency to inhibit phenylephrine induced diastolic blood pressure in dog.; format: functional, Canis lupus familiaris, Artery
How it was run: (§1)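 In dogs, diastolic blood pressure and intraurethral pressure were stimulated with phenylephrine. Antagonist potency was expressed as Kb in µg/kg.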

Canis familiaris [7] = organism: Canis familiaris; test: Potency to inhibit phenylephrine induced intraurethral pressure in dog.; format: functional, Canis lupus familiaris, Urethra; how it was run: as §1
Mu-type opioid receptor = Mu-type opioid receptor (Mus musculus, UniProt P42866); test: Binding affinity against opioid receptor
Rattus norvegicus [8] = organism: Rattus norvegicus; test: Antagonism against norepinephrine induced contractions in rat aorta.; format: functional
Rattus norvegicus [9] = organism: Rattus norvegicus; test: Dose required to inhibit 50% of contractile responses induced by phenylephrine in rat prostate.; format: functional, Prostate gland
Rattus norvegicus [10] = organism: Rattus norvegicus; test: Antagonism against phenylephrine induced contractions in rat prostate.; format: functional, Prostate gland
[11] = molecular target: Adrenergic receptor alpha-1 (Homo sapiens) (UniProt P35348+P25100+P35368); test: Selectivity ratio( alpha-1b,1d/alpha1a); format: protein assay
[12] = molecular target: T1, Alpha-1D adrenergic receptor (Homo sapiens, UniProt P25100); test: In vitro binding affinity against alpha-1D adrenergic receptor (cloned human).
T1 sequence (P25100 whole entry): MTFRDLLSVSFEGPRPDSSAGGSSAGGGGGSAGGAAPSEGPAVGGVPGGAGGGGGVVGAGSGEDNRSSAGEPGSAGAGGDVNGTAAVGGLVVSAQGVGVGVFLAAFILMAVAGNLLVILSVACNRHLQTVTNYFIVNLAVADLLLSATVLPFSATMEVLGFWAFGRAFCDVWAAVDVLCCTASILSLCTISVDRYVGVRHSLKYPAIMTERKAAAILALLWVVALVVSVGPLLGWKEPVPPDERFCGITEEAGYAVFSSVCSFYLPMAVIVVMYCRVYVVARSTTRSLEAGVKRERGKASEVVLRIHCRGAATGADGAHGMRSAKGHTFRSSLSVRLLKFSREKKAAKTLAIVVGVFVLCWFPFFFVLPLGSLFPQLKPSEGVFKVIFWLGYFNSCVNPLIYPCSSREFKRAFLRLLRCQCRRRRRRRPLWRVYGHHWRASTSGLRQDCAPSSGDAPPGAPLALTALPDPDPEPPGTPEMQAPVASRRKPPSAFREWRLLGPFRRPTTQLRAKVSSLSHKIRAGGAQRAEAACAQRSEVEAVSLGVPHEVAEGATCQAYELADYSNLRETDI

[13] = molecular target: T2, Alpha-1A adrenergic receptor (Homo sapiens, UniProt P35348); test: In vitro binding affinity against alpha-1A adrenergic receptor of human clones
T2 sequence (P35348 whole entry): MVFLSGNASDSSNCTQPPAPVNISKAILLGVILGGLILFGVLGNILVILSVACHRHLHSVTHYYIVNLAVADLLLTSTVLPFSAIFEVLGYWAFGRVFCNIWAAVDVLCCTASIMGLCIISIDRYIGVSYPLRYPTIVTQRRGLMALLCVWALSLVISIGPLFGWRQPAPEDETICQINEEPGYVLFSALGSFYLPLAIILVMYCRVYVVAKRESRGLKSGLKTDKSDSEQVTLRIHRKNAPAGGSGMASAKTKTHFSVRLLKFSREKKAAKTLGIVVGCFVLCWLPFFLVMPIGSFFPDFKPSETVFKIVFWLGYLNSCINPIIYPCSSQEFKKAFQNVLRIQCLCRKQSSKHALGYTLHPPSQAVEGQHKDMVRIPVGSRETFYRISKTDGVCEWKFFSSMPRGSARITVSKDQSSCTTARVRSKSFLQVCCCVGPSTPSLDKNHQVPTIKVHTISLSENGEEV

[14] = molecular target: T3, Alpha-1B adrenergic receptor (Homo sapiens, UniProt P35368); test: In vitro binding affinity against Alpha-1B adrenergic receptor cloned from human.
T3 sequence (P35368 whole entry): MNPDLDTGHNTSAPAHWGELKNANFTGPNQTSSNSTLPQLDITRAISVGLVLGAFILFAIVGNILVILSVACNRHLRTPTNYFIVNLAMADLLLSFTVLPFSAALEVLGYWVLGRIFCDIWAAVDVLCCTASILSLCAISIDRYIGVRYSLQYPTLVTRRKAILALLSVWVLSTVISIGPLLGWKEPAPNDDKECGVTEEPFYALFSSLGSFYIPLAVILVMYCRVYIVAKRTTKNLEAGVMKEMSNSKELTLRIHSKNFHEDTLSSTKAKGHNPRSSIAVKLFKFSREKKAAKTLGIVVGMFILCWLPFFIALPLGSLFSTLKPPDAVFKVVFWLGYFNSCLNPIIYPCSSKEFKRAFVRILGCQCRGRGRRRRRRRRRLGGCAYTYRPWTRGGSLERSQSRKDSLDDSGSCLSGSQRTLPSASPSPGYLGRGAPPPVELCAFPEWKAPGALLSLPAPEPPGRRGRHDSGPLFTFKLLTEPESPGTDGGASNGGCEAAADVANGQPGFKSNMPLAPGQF

Sequence of Mu-type opioid receptor (P42866 whole entry): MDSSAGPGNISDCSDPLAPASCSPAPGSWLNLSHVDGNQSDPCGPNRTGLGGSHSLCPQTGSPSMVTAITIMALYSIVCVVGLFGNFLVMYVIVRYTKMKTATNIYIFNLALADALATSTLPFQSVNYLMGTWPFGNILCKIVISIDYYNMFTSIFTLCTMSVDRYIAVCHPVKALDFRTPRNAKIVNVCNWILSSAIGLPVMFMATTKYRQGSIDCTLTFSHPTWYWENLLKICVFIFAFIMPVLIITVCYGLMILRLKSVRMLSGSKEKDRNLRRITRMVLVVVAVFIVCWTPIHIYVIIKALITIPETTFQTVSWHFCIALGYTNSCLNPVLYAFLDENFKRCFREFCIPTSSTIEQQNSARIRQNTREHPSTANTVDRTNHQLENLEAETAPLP

CCC1=C(C(N)=O)C(c2ccc(F)cc2F)N(C(=O)NCCCN2CCC(C#N)(c3ccccc3)CC2)C(=O)N1 (stereo not given)
bioavailability [1]: 32% | bioavailability [2]: 8% | half-life [3]: 2.3 h | half-life [4]: 0.4 h | Time (Rattus norvegicus [5]): 1.5 h | Kb (Canis familiaris [6]): >300 µg/kg | Kb (Canis familiaris [7]): 14.2 µg/kg | Ki (Mu-type opioid receptor): 51000 nM | Kb (Rattus norvegicus [8]): > 1000 nM | AD50 (Rattus norvegicus [9]): 0.018 mg/kg | Kb (Rattus norvegicus [10]): 2.2 nM | Ratio [11]: > 900 | Ki [12]: 1280 nM | Ki [13]: 0.7 nM | Ki [14]: 610 nM
